For data set [1], the system named is Mus musculus. As to the kind of experiment: Antidiabetic activity in glucose-treated C57BL/J6 db/db mouse assessed as reduction of glucose AUC at 50 mg/kg, po preincubated for 30 mins followed by glucose challenge measured after 30 to 180 mins by oral glucose tolerance test relative to control. The format is functional. More on the design: scale not given: the % may be the effect or the level left. The settings on record: in the assay text read “C57BL/J6 mouse” for “C57BL/J6 db/db mouse”. The method, boiled down: (§1)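 Oral glucose tolerance test. Mice: eight-week-old male C57BL/6 or ten-week-old male C57BLKS/J db/db, fasted overnight with water. Compound or 0.5% methylcellulose vehicle given orally, then an oral 2 g/kg glucose challenge 30 min later. Tail-tip blood glucose was read just before and at 30, 60, 90, 120 and 180 min. AUC was calculated from the time–glucose curve; n = 6.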

For data set [2], the system named is Mus musculus. Kind of data set: Antidiabetic activity in glucose-treated C57BL/J6 db/db mouse assessed as reduction of glucose AUC at 30 to 100 mg/kg, po administered for 2 weeks preincubated for 30 mins followed by glucose challenge measured after 30 to 180 mins by oral glucose tolerance test relative to control. The format is functional. Also noted: scale not given: the % may be the effect or the level left. The essentials: as §1

Data set [3] can be described thus: AUC (0 to t) in female Sprague-Dawley rat at 250 mg/kg, po measured on day 1. The format is ADME, organism-based. More on the design: dose 250 mg/kg, route oral. The settings on record: plasma. The method, boiled down: (§2)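 Sprague–Dawley rats, 5 weeks old at arrival, both sexes. Given the compound by oral gavage once daily for 14 days at 0, 250, 500 or 1000 mg/kg/day, with 0.5% methylcellulose as vehicle. Toxicokinetic parameters were determined on Day 1 and Day 14.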

A short description of data set [4]: Apparent permeability of the compound by PAMPA. The format is physicochemical.
The nature of data set [5]: AUC (0 to t) in male Sprague-Dawley rat at 250 mg/kg, po measured on day 1. The format is ADME, organism-based. Also noted: dose 250 mg/kg, route oral. The settings on record: plasma. The essentials: as §2
The next data set has as its target T1, Cytochrome P450 1A2 (Homo sapiens, UniProt P05177).
T1 sequence (P05177 whole entry): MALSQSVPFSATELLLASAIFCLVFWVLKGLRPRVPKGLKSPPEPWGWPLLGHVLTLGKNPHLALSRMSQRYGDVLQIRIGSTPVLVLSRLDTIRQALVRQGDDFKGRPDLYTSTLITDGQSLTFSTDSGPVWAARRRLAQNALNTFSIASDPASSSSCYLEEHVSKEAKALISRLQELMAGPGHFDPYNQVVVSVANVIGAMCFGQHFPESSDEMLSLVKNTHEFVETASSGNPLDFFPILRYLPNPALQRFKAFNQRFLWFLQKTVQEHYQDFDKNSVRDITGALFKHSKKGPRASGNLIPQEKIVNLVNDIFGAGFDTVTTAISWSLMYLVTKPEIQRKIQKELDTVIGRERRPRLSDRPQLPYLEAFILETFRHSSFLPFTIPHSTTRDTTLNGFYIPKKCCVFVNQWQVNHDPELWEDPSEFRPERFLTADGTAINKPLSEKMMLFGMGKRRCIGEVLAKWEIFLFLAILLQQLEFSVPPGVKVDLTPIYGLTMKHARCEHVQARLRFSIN
As to the kind of experiment: Inhibition of CYP1A2 in human liver microsomes. The format is ADME. The method, boiled down:
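Pooled human liver microsomes at 0.25 mg/mL, each with a CYP-selective substrate and test compound up to 25 µM, preincubated at 37 °C. It is stopped on ice with ice-cold acetonitrile and centrifuged, and the supernatant is analysed by LC–MS/MS.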

Data set [6] can be described thus: Cmax in male Sprague-Dawley rat at 250 mg/kg, po measured on day 1. The format is ADME, organism-based. Also noted: dose 250 mg/kg, route oral. Particulars: in vivo; call rule not given here. The essentials: as §2
Data set [7] in a line: Elimination half life in ICR mouse at 3 mg/kg, iv and 10 mg/kg, po. The format is ADME, organism-based. Particulars: in vivo, read-out: beta t1/2 (converted). The method, boiled down:
(§3)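 Male ICR mice and 7-week-old SD rats received a 3 mg/kg intravenous bolus or a 10 mg/kg oral gavage dose. Plasma was deproteinized with acetonitrile (2 volumes) and compound measured by HPLC. Parameters came from noncompartmental analysis.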

The nature of data set [8]: Mean residence time in ICR mouse at 3 mg/kg, iv and 10 mg/kg, po. The format is ADME, organism-based. The settings on record: in vivo. The essentials:
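Male ICR mice and 7-week-old SD rats received a 3 mg/kg iv bolus or a 10 mg/kg oral gavage dose. Plasma was precipitated with 2 volumes of acetonitrile and analysed by HPLC. Parameters came from noncompartmental analysis.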

Data set [9] is described as follows: Tmax in female Sprague-Dawley rat at 1000 mg/kg, po measured on day 1. The format is ADME, organism-based. Also noted: dose 1000 mg/kg, route oral. The settings on record: in vivo. The method, boiled down: (§4)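 Sprague–Dawley rats of both sexes, 5 weeks old at arrival, received daily oral gavage at 0, 250, 500 or 1000 mg/kg/day for 14 days. Vehicle was 0.5% methylcellulose at 10 mL/kg. Toxicokinetics were taken on Day 1 and Day 14. Necropsy was by Day 15. Testis was fixed in modified Davidson's fixative, paraffin-sectioned and H&E-stained, with histopathology on control and high-dose groups only.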

A further data set relates to Salmonella typhimurium. Kind of data set: Cytotoxicity in Salmonella typhimurium TA100 at 1.5 to 5000 ug/plate in absence of S9 fraction. The format is organism-based. Particulars: salmonella enterica subsp. enterica serovar typhimurium. The essentials: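 Ames reverse mutation test by direct plate incorporation in S. typhimurium TA98 and TA100, with or without Aroclor 1254-induced rat liver S9 mix. Compound in DMSO at 1.5–5000 µg/plate, plated in top agar, incubated 37 °C for about 50 h, then revertant colonies counted. Plates were checked for precipitation and cytotoxicity. A positive was a reproducible, dose-related increase in revertants of more than 2-fold.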

Data set [10] in a line: AUC (0 to t) in female Sprague-Dawley rat at 250 mg/kg, po measured on day 14. The format is ADME, organism-based. More on the design: dose 250 mg/kg, route oral. Particulars: plasma. The method, boiled down: as §2
Data set [11] in a line: AUC (0 to t) in male Sprague-Dawley rat at 500 mg/kg, po measured on day 1. The format is ADME, organism-based. More on the design: dose 500 mg/kg, route oral. The settings on record: plasma. The essentials: as §2
Data set [12] in a line: Tmax in male Sprague-Dawley rat at 250 mg/kg, po measured on day 14. The format is ADME, organism-based. Also noted: dose 250 mg/kg, route oral. Particulars: in vivo. The essentials: as §4
Data set [13] is described as follows: Cmax in male Sprague-Dawley rat at 500 mg/kg, po measured on day 14. The settings on record: in vivo. The format is ADME, organism-based. More on the design: dose 500 mg/kg, route oral. The essentials: as §2
A short description of data set [14]: Cmax in Sprague-Dawley rat at 3 mg/kg, iv and 10 mg/kg, po. The format is ADME, organism-based. The settings on record: in vivo. The essentials:
as §3

Consider 1 compound from ChEMBL document CHEMBL3232870, “Discovery of 3-(4-methanesulfonylphenoxy)-N-[1-(2-methoxy-ethoxymethyl)-1H-pyrazol-3-yl]-5-(3-methylpyridin-2-yl)-benzamide as a novel glucokinase activator (GKA) for the treatment of type 2 diabetes mellitus” (Bioorg Med Chem, 2014).

On to `COCCOCn1ccc(NC(=O)c2cc(Oc3ccc(S(C)(=O)=O)cc3)cc(-c3ncccc3C)c2)n1`, for which the Activity is recorded as 32.3% in the data set on Mus musculus [1], 39.8% in the data set on Mus musculus [2] and “Non-toxic” with Salmonella typhimurium. The AUC(0-t) in data set [3] was determined as 13700 ng·h/mL; in [5], 13100 ng·h/mL; in [10] it was 17600 ng·h/mL; in [11] it was 16900 ng·h/mL. Besides, the apparent permeability (Papp) in [4] stood at 2.62 ×10⁻⁶ cm/s. For the same compound, the “inhibition (INH)” value against Cytochrome P450 1A2 is “Not Active”. The Cmax in data set [6] was 3060 ng/mL; in data set [13] it was 2800 ng/mL; in data set [14] it was 3700 ng/mL. Besides, in data set [7], the half-life was 1.4 h. The MRT in data set [8] worked out at 0.92 h. Besides, the Tmax in data set [9] stood at 2.7 h; in [12] it was 3 h.
